In ChEMBL document CHEMBL1143036, “Potential anti-inflammatory actions of the elmiric (lipoamino) acids” (2007):
Activity calls are given as the source filed them. The rule behind the calls is not given here.

Key:
[1] = test system: RAW264.7; assay: Ratio of iPGJ2 to iPGE in LPS-induced mouse RAW264.7 cells at 1 uM by ELISA; type: functional
Method in brief: (§1)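 RAW cells were seeded at 20,000/well and cultured 20 h at 37°C in 5% CO2, then washed and placed in serum-free RPMI. Compounds were added in DMSO at 1 or 10 uM final (N=3). LPS solution (1 ug/ml) was added 30 min later, with a further 2 h incubation. Centrifuged media were assayed by enzyme immunoassay for immunoreactive PGE and PGJ2 (pg/ml); the ratio is iPGJ/iPGE.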

[2] = test system: RAW264.7; assay: Effect on iPGJ2 level in LPS-induced mouse RAW264.7 cells at 10 uM by ELISA; type: functional; method in brief: as §1
[3] = test system: RAW264.7; assay: Effect on iPGE2 level in LPS-induced mouse RAW264.7 cells at 10 uM by ELISA; type: functional; method in brief: as §1
[4] = test system: RAW264.7; assay: Ratio of iPGJ2 to iPGE in LPS-induced mouse RAW264.7 cells at 10 uM by ELISA; type: functional; method in brief: as §1
[5] = test system: RAW264.7; assay: Effect on iPGE2 level in LPS-induced mouse RAW264.7 cells at 1 uM by ELISA; type: functional; method in brief: as §1
[6] = test system: RAW264.7; assay: Effect on iPGJ2 level in LPS-induced mouse RAW264.7 cells at 1 uM by ELISA; type: functional; method in brief: as §1
[7] = test system: Mus musculus; assay: Reduction of phorbol ester-induced ear edema in CD1 mouse assessed as ear thickness at 200 ug/ear; type: functional; set-up: scale not given: the % may be the effect or the level left
Method in brief: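 Male CD-1 mice (34–40 g), topically dosed at 200 ug/ear in 10 ul acetone on the ipsilateral ear, with acetone alone on the contralateral ear. Phorbol ester was the edema inducer. Ear thickness was read by digital micrometer and expressed as the ipsilateral minus contralateral difference in microns. N = 8; paired t-test against vehicle.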

[8] = test system: RAW264.7; assay: Antiproliferative activity against LPS-induced mouse RAW264.7 cells assessed as number of cells at 0.1 uM after 48 hrs; type: functional
Method in brief: (§2)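 RAW264.7 mouse macrophages were seeded at 500 cells/well and held 24 h at 37°C in 5% CO2. Compound was added (n=4 wells), then LPS solution (1 ug/ml) 1 h later, followed by 48 h incubation. Cell number was read as ATP luminescence (CellTiter-Glo), which is linear with cell count. Values are four-well means, […].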

[9] = test system: RAW264.7; assay: Antiproliferative activity against LPS-induced mouse RAW264.7 cells assessed as number of cells at 10 uM after 48 hrs; type: functional; method in brief: as §2
[10] = test system: RAW264.7; assay: Antiproliferative activity against LPS-induced mouse RAW264.7 cells assessed as number of cells at 1 uM after 48 hrs; type: functional; method in brief: as §2
[11] = test system: Mus musculus; assay: Reduction of phorbol ester-induced ear edema in CD1 mouse assessed as ear thickness; type: functional, organism-based

SMILES | Ratio [1] | Activity [2] | Activity [3] | Ratio [4] | Activity [5] | Activity [6] | Activity [7] | Activity [8] | Cell number [9] | Cell number [10] | Activity [11]
CCCCC/C=C\C/C=C\C/C=C\C/C=C\CCCC(=O)NCC(=O)O [ARACHIDONOYL GLYCINE] | 147 | 97830 pg/mL | 425 pg/mL | 229 | 273 pg/mL | 40407 pg/mL | 40% | 5630 | 591 | 6156 | –
CCCCC/C=C\C/C=C\CCCCCCCC(=O)N[C@@H](C)C(=O)O | – | – | – | – | – | – | – | 3955 | 621 | 4233 | –
O=C1CCN(c2ccccc2)N1 | – | – | – | – | – | – | – | – | – | – | inactive
CCCCC/C=C\C/C=C\C/C=C\CCCCCCC(=O)NCC(=O)O | – | – | – | – | – | – | – | 5486 | 647 | 5563 | –
CCCCCCCC/C=C\CCCCCCCC(=O)N[C@@H](C)C(=O)O | – | – | – | – | – | – | – | 3637 | 422 | 4533 | –
CCCCC/C=C\C/C=C\CCCCCCCC(=O)NCC(=O)O [LINOLEOYL GLYCINE] | – | – | – | – | – | – | – | 5979 | 713 | 4595 | –
CCCCCCCCCCCCCCCC(=O)N[C@H](C)C(=O)O | 1 | 3079 pg/mL | 319 pg/mL | 9 | 256 pg/mL | 281 pg/mL | – | – | – | – | –
CCCCC/C=C\C/C=C\C/C=C\CCCCCCC(=O)N[C@@H](C)C(=O)O | – | – | – | – | – | – | – | 4326 | 637 | 4680 | –
CCCCC/C=C\C/C=C\C/C=C\CCCCC(=O)NCC(=O)O | 39 | 80205 pg/mL | 289 pg/mL | 277 | 127 pg/mL | 5040 pg/mL | – | 5435 | 6602 | 5700 | –
CCCCC/C=C\C/C=C\C/C=C\CCCCC(=O)N[C@@H](C)C(=O)O | – | – | – | – | – | – | – | 4247 | 2696 | 4557 | –
CCCCC/C=C\C/C=C\CCCCCCCCCC(=O)NCC(=O)O | – | – | – | – | – | – | – | 2945 | 609 | 5738 | –
CCCCC/C=C\C/C=C\C/C=C\C/C=C\CCCC(=O)N[C@@H](C)C(=O)O | 9 | 41059 pg/mL | 652 pg/mL | 62 | 241 pg/mL | 2345 pg/mL | – | 4781 | 2110 | 4735 | –
CCCCCCCCCCCCCCCC(=O)NCC(=O)O [PALMITOYL GLYCINE] | 2 | 401 pg/mL | 128 pg/mL | 3 | 103 pg/mL | 219 pg/mL | – | 5120 | 5108 | 5524 | –
CCCCC/C=C\C/C=C\CCCCCCCCCC(=O)N[C@@H](C)C(=O)O | – | – | – | – | – | – | – | 3641 | 605 | 4397 | –
CCCCC/C=C\C/C=C\C/C=C\C/C=C\CCCC(=O)N[C@H](C)C(=O)O | 12 | 28224 pg/mL | 269 pg/mL | 104 | 124 pg/mL | 1496 pg/mL | – | – | – | – | –
CCCCC/C=C\C/C=C\C/C=C\C/C=C\CCCCCC(=O)NCC(=O)O | – | – | – | – | – | – | – | 5131 | 3574 | 5310 | –
CCCCCCCCCCCCCCCC(=O)N[C@@H](C)C(=O)O | 1 | – | 232 pg/mL | 17 | 251 pg/mL | 261 pg/mL | – | 4541 | 432 | 4670 | –
CCCCCCCCCCCCCCCCCC(=O)NCC(=O)O | 1 | 159 pg/mL | 126 pg/mL | 1 | 121 pg/mL | 201 pg/mL | – | – | – | – | –
CCCCC/C=C\C/C=C\C/C=C\C/C=C\CCCCCC(=O)N[C@@H](C)C(=O)O | – | – | – | – | – | – | – | 4668 | 618 | 4415 | –
COc1ccc2cc([C@H](C)C(=O)O)ccc2c1 [NAPROXEN] | – | 70 pg/mL | 75 pg/mL | 1 | – | – | – | – | – | – | –
CCCCCCCC/C=C\CCCCCCCC(=O)NCC(=O)O [OLEOYL GLYCINE] | – | – | – | – | – | – | – | 5172 | 425 | 5557 | –
